Measurements from ChEMBL document CHEMBL3407339, “A novel series of thiazolyl-pyrazoline derivatives: synthesis and evaluation of antifungal activity, cytotoxicity and genotoxicity” (Eur J Med Chem, 2015).
≈ marks a conversion by molar mass, not a printed value.

Columns and labels:
[1] = tested on: Nakaseomyces glabratus; assay: Antifungal activity against Candida glabrata clinical isolate after 48 hrs by broth microdilution assay; assay type: functional
How it was run: (§1)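 Broth microdilution of DMSO stocks serially diluted in sterile water (4 to 0.0039 mg/mL). Yeasts grown on SDA at 37 °C for 24 h, suspended in double-strength PDB at 10⁵ spores/mL. Incubated at 37 °C for 48 h, then sprayed with 0.5% aqueous TTC. MIC = lowest concentration inhibiting visible growth. Ketoconazole reference.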

[2] = tested on: Candida albicans; assay: Antifungal activity against Candida albicans ATCC 90028 after 48 hrs by broth microdilution assay; assay type: functional; conditions: ATCC 90028, 48 h; how it was run: as §1
[3] = tested on: Candida tropicalis; assay: Antifungal activity against Candida tropicalis NRLL Y 12968 after 48 hrs by broth microdilution assay; assay type: functional; conditions: NRLL Y 12968, 48 h; how it was run: as §1
[4] = tested on: Pichia kudriavzevii; assay: Antifungal activity against Candida krusei NRLL Y 7179 after 48 hrs by broth microdilution assay; assay type: functional; conditions: NRLL Y 7179, 48 h; how it was run: as §1
[5] = tested on: [Candida] zeylanoides; assay: Antifungal activity against Candida zeylanoides NRLL Y 1774 after 48 hrs by broth microdilution assay; assay type: functional; conditions: Dujonia zeylanoides, NRLL Y 1774, 48 h; how it was run: as §1
[6] = tested on: Candida parapsilosis; assay: Antifungal activity against Candida parapsilosis NRLL Y 12696 after 48 hrs by broth microdilution assay; assay type: functional; conditions: Lodderomyces parapsilosis, NRLL Y 12696, 48 h; how it was run: as §1
[7] = tested on: Aspergillus flavus; assay: Antifungal activity against Aspergillus flavus NRRL 980 after 72 hrs by broth microdilution assay; assay type: functional; conditions: NRRL 980, 72 h
How it was run: (§2)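 Compounds dissolved in DMSO, diluted in sterile distilled water from 4 to 0.0039 mg/mL. Molds grown on PDA at 25 °C for 5 days, suspended in double-strength PDB at 10⁵ spores/mL. Incubated at 25 °C for 72 h; mycelial growth read under stereo microscope. MIC = lowest concentration inhibiting visible growth. Ketoconazole reference.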

[8] = tested on: Aspergillus niger; assay: Antifungal activity against Aspergillus niger ATCC 1094 after 72 hrs by broth microdilution assay; assay type: functional; conditions: ATCC 1094, 72 h; how it was run: as §2
[9] = tested on: Aspergillus parasiticus; assay: Antifungal activity against Aspergillus parasiticus NRRL 465 after 72 hrs by broth microdilution assay; assay type: functional; conditions: NRRL 465, 72 h; how it was run: as §2
[10] = tested on: Fusarium solani; assay: Antifungal activity against Fusarium solani NRRL 13414 after 72 hrs by broth microdilution assay; assay type: functional; conditions: NRRL 13414, 72 h; how it was run: as §2
[11] = tested on: Salmonella typhimurium; assay: Mutagenicity in Salmonella typhimurium TA98 at 0.156 mg/ml after 48 hrs by AMES MPF assay in presence of Sprague-Dawley rat liver microsomal S9 fraction relative to baseline; assay type: toxicity, organism-based; conditions: salmonella enterica subsp. enterica serovar typhimurium
How it was run: (§3)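 Ames MPF fluctuation test with TA98/TA100. Overnight cultures (37 °C, 14–16 h) mixed with exposure medium; ±Aroclor-1254-induced rat liver S9 (final 4.5% v/v). Compounds in DMSO, 0.156–5 mg/mL. 90 min exposure at 37 °C, then indicator medium; 48 wells per concentration, 48 h at 37 °C, in triplicate. Yellow wells counted; fold induction over baseline (mean + 1 SD of zero-dose control).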

[12] = tested on: Salmonella typhimurium; assay: Mutagenicity in Salmonella typhimurium TA98 at 0.3125 mg/ml after 48 hrs by AMES MPF assay in presence of Sprague-Dawley rat liver microsomal S9 fraction relative to baseline; assay type: toxicity, organism-based; conditions: salmonella enterica subsp. enterica serovar typhimurium; how it was run: as §3
[13] = tested on: Salmonella typhimurium; assay: Mutagenicity in Salmonella typhimurium TA98 at 0.625 mg/ml after 48 hrs by AMES MPF assay in presence of Sprague-Dawley rat liver microsomal S9 fraction relative to baseline; assay type: toxicity, organism-based; conditions: salmonella enterica subsp. enterica serovar typhimurium; how it was run: as §3
[14] = tested on: Salmonella typhimurium; assay: Mutagenicity in Salmonella typhimurium TA98 at 1.25 mg/ml after 48 hrs by AMES MPF assay in presence of Sprague-Dawley rat liver microsomal S9 fraction relative to baseline; assay type: toxicity, organism-based; conditions: salmonella enterica subsp. enterica serovar typhimurium; how it was run: as §3
[15] = tested on: Salmonella typhimurium; assay: Mutagenicity in Salmonella typhimurium TA98 at 2.5 mg/ml after 48 hrs by AMES MPF assay in presence of Sprague-Dawley rat liver microsomal S9 fraction relative to baseline; assay type: toxicity, organism-based; conditions: salmonella enterica subsp. enterica serovar typhimurium; how it was run: as §3
[16] = tested on: Salmonella typhimurium; assay: Mutagenicity in Salmonella typhimurium TA98 at 5 mg/ml after 48 hrs by AMES MPF assay in presence of Sprague-Dawley rat liver microsomal S9 fraction relative to baseline; assay type: toxicity, organism-based; conditions: salmonella enterica subsp. enterica serovar typhimurium; how it was run: as §3
[17] = tested on: Salmonella typhimurium; assay: Mutagenicity in Salmonella typhimurium TA98 at 0.156 mg/ml after 48 hrs by AMES MPF assay in absence of Sprague-Dawley rat liver microsomal S9 fraction relative to baseline; assay type: toxicity, organism-based; conditions: salmonella enterica subsp. enterica serovar typhimurium; how it was run: as §3
[18] = tested on: Salmonella typhimurium; assay: Mutagenicity in Salmonella typhimurium TA98 at 0.3125 mg/ml after 48 hrs by AMES MPF assay in absence of Sprague-Dawley rat liver microsomal S9 fraction relative to baseline; assay type: toxicity, organism-based; conditions: salmonella enterica subsp. enterica serovar typhimurium; how it was run: as §3
[19] = tested on: Salmonella typhimurium; assay: Mutagenicity in Salmonella typhimurium TA98 at 0.625 mg/ml after 48 hrs by AMES MPF assay in absence of Sprague-Dawley rat liver microsomal S9 fraction relative to baseline; assay type: toxicity, organism-based; conditions: salmonella enterica subsp. enterica serovar typhimurium; how it was run: as §3
[20] = tested on: Salmonella typhimurium; assay: Mutagenicity in Salmonella typhimurium TA98 at 1.25 mg/ml after 48 hrs by AMES MPF assay in absence of Sprague-Dawley rat liver microsomal S9 fraction relative to baseline; assay type: toxicity, organism-based; conditions: salmonella enterica subsp. enterica serovar typhimurium; how it was run: as §3
[21] = tested on: Salmonella typhimurium; assay: Mutagenicity in Salmonella typhimurium TA98 at 2.5 mg/ml after 48 hrs by AMES MPF assay in absence of Sprague-Dawley rat liver microsomal S9 fraction relative to baseline; assay type: toxicity, organism-based; conditions: salmonella enterica subsp. enterica serovar typhimurium; how it was run: as §3
[22] = tested on: Salmonella typhimurium; assay: Mutagenicity in Salmonella typhimurium TA98 at 5 mg/ml after 48 hrs by AMES MPF assay in absence of Sprague-Dawley rat liver microsomal S9 fraction relative to baseline; assay type: toxicity, organism-based; conditions: salmonella enterica subsp. enterica serovar typhimurium; how it was run: as §3
[23] = tested on: Salmonella typhimurium; assay: Mutagenicity in Salmonella typhimurium TA100 at 0.156 mg/ml after 48 hrs by AMES MPF assay in presence of Sprague-Dawley rat liver microsomal S9 fraction relative to baseline; assay type: toxicity, organism-based; conditions: salmonella enterica subsp. enterica serovar typhimurium; how it was run: as §3
[24] = tested on: Salmonella typhimurium; assay: Mutagenicity in Salmonella typhimurium TA100 at 0.3125 mg/ml after 48 hrs by AMES MPF assay in presence of Sprague-Dawley rat liver microsomal S9 fraction relative to baseline; assay type: toxicity, organism-based; conditions: salmonella enterica subsp. enterica serovar typhimurium; how it was run: as §3
[25] = tested on: Salmonella typhimurium; assay: Mutagenicity in Salmonella typhimurium TA100 at 0.625 mg/ml after 48 hrs by AMES MPF assay in presence of Sprague-Dawley rat liver microsomal S9 fraction relative to baseline; assay type: toxicity, organism-based; conditions: salmonella enterica subsp. enterica serovar typhimurium; how it was run: as §3
[26] = tested on: Salmonella typhimurium; assay: Mutagenicity in Salmonella typhimurium TA100 at 1.25 mg/ml after 48 hrs by AMES MPF assay in presence of Sprague-Dawley rat liver microsomal S9 fraction relative to baseline; assay type: toxicity, organism-based; conditions: salmonella enterica subsp. enterica serovar typhimurium; how it was run: as §3
[27] = tested on: Salmonella typhimurium; assay: Mutagenicity in Salmonella typhimurium TA100 at 2.5 mg/ml after 48 hrs by AMES MPF assay in presence of Sprague-Dawley rat liver microsomal S9 fraction relative to baseline; assay type: toxicity, organism-based; conditions: salmonella enterica subsp. enterica serovar typhimurium; how it was run: as §3
[28] = tested on: Salmonella typhimurium; assay: Mutagenicity in Salmonella typhimurium TA100 at 5 mg/ml after 48 hrs by AMES MPF assay in presence of Sprague-Dawley rat liver microsomal S9 fraction relative to baseline; assay type: toxicity, organism-based; conditions: salmonella enterica subsp. enterica serovar typhimurium; how it was run: as §3
[29] = tested on: Salmonella typhimurium; assay: Mutagenicity in Salmonella typhimurium TA100 at 0.156 mg/ml after 48 hrs by AMES MPF assay in absence of Sprague-Dawley rat liver microsomal S9 fraction relative to baseline; assay type: toxicity, organism-based; conditions: salmonella enterica subsp. enterica serovar typhimurium; how it was run: as §3
[30] = tested on: Salmonella typhimurium; assay: Mutagenicity in Salmonella typhimurium TA100 at 0.3125 mg/ml after 48 hrs by AMES MPF assay in absence of Sprague-Dawley rat liver microsomal S9 fraction relative to baseline; assay type: toxicity, organism-based; conditions: salmonella enterica subsp. enterica serovar typhimurium; how it was run: as §3
[31] = tested on: Salmonella typhimurium; assay: Mutagenicity in Salmonella typhimurium TA100 at 0.625 mg/ml after 48 hrs by AMES MPF assay in absence of Sprague-Dawley rat liver microsomal S9 fraction relative to baseline; assay type: toxicity, organism-based; conditions: salmonella enterica subsp. enterica serovar typhimurium; how it was run: as §3
[32] = tested on: Salmonella typhimurium; assay: Mutagenicity in Salmonella typhimurium TA100 at 1.25 mg/ml after 48 hrs by AMES MPF assay in absence of Sprague-Dawley rat liver microsomal S9 fraction relative to baseline; assay type: toxicity, organism-based; conditions: salmonella enterica subsp. enterica serovar typhimurium; how it was run: as §3
[33] = tested on: Salmonella typhimurium; assay: Mutagenicity in Salmonella typhimurium TA100 at 2.5 mg/ml after 48 hrs by AMES MPF assay in absence of Sprague-Dawley rat liver microsomal S9 fraction relative to baseline; assay type: toxicity, organism-based; conditions: salmonella enterica subsp. enterica serovar typhimurium; how it was run: as §3
[34] = tested on: Salmonella typhimurium; assay: Mutagenicity in Salmonella typhimurium TA100 at 5 mg/ml after 48 hrs by AMES MPF assay in absence of Sprague-Dawley rat liver microsomal S9 fraction relative to baseline; assay type: toxicity, organism-based; conditions: salmonella enterica subsp. enterica serovar typhimurium; how it was run: as §3
[35] = tested on: A549; assay: Antiproliferative activity against human A549 cells after 24 hrs by XTT assay; assay type: functional, cell-based; conditions: A549, 24 h
How it was run: (§4)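 A549 cells in RPMI and NIH/3T3 cells in DMEM, each with fetal calf serum, antibiotics and 7.5% NaHCO₃, at 37 °C, 5% CO₂. Seeded at 20,000 cells/well, 24 h, then compounds added in medium at 500–3.9 doses (final DMSO <0.1%) for 24 h. XTT read after 3 h at 480 nm (ref 680 nm). IC₅₀ by non-linear regression; triplicates; cisplatin control.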

[36] = Cytotoxicity against mouse NIH/3T3 cells after 24 hrs by XTT assay; assay type: cell-based; conditions: NIH3T3, 24 h; how it was run: as §4

MIC [1]: 125 µg/mL (≈ 281 µM)
MIC [2]: 250 µg/mL (≈ 562 µM)
MIC [3]: 250 µg/mL (≈ 562 µM)
MIC [4]: 250 µg/mL (≈ 562 µM)
MIC [5]: 250 µg/mL (≈ 562 µM)
MIC [6]: 250 µg/mL (≈ 562 µM)
MIC [7]: 125 µg/mL (≈ 281 µM)
MIC [8]: 250 µg/mL (≈ 562 µM)
MIC [9]: 250 µg/mL (≈ 562 µM)
MIC [10]: 250 µg/mL (≈ 562 µM)
IC50 [35]: 322 µg/mL (≈ 724 µM)
Compound: Cc1ccc(C2=NN(c3nc(-c4ccc(C#N)cc4)cs3)C(c3ccc(F)cc3)C2)s1 (stereo unspecified)
fold change (FC) [11]: 0.27
fold change (FC) [12]: 0.18
fold change (FC) [13]: 1.07
fold change (FC) [14]: 0.44
fold change (FC) [15]: 0.89
fold change (FC) [16]: 1.16
fold change (FC) [17]: 1.78
fold change (FC) [18]: 1.56
fold change (FC) [19]: 1.11
fold change (FC) [20]: 1.11
fold change (FC) [21]: 1.56
fold change (FC) [22]: 1.33
fold change (FC) [23]: 1.01
fold change (FC) [24]: 0.94
fold change (FC) [25]: 0.86
fold change (FC) [26]: 0.7
fold change (FC) [27]: 0.55
fold change (FC) [28]: 1.01
fold change (FC) [29]: 0.8
fold change (FC) [30]: 0.74
fold change (FC) [31]: 0.74
fold change (FC) [32]: 0.31
fold change (FC) [33]: 0.31
fold change (FC) [34]: 0.8
IC50 [36]: 250 µg/mL (≈ 562 µM)
